Bioassay records: PubChem BioAssay, several laboratories
Hck-Nef inh: inhibitors of Nef-activated human Hck kinase, primary screen, biochemical, Z-Lyte FRET, 384-well, Hck-YEEI; inhibition, % at 20 µM; Tyrosine-protein kinase HCK (Homo sapiens), P08631; Recombinant Hck-YEEI plus Nef, Z-Lyte FRET kinase assay; hit rate 0.68% among 220,000;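 active means Hck-Nef kinase inhibition above about 50%, limit read from the data; inactive means inhibition below that limit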;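 further: 0% = DMSO with Hck plus Nef and 100% = Hck alone without Nef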
Pemphigus Ab inh: inhibitors of pemphigus antibody binding to DSG3, primary screen, biochemical, bead-based, flow cytometry, scFv-GFP; DSG3-coupled beads, scFv-anti-DSG3-GFP binding; stronger effect = lower value; binding (percent of control), % at 10 µM; hit rate 0.48% among 310,000; AID 588358, 2011;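 active means binding more than 3 SD below its plate's average and above zero; inconclusive means below that plate limit but binding exactly zero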
Runt-CBFb FRET: inhibitors of RUNX1 Runt–CBFb binding, primary screen, biochemical, FRET, Cerulean-Runt, Venus-CBFb, uHTS; Cerulean-Runt/Venus-CBFb FRET ratio 530/480, 1 h; inhibition, % at 20 µM; hit rate 0.46% among 220,000; AID 1496, 2009;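 active means inhibition over about 50% at 20 µM in the single-dose screen, limit read from the data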;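 further: 0% = DMSO wells and 100% = excess unlabeled CBFb competitor control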
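Assay system: Cerulean-tagged RUNX1 Runt domain (FRET donor) fusion protein / Amount: 100 nM each of Venus-CBFb and Cerulean-Runt domain / Medium: Tris buffer pH 7.5 with salts and BSA / Also added: Venus-CBFb 100 nM / Schedule: 1 h complex formation plus 1 h compound treatment, room temperature / Signal: FRET fluorescence / Read-out: loss of energy transfer signal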
pCIP destab: p/CIP-EGFP fusion destabilizers, primary screen, fluorescence, F442A cells; decrease of EGFP signal, % at 10 µM; Q05BA5; 16 h; hit rate 0.01% among 290,000;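 active means EGFP signal decrease of at least 30% at 10 µM or well 3 SD below plate mean, unless failing retest; inactive means the rest, including hits failing retest or dose response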
Runt-SMMHC FRET: inhibitors of RUNX1 Runt–CBFb-SMMHC binding, primary screen, biochemical, FRET, Cerulean-Runt, Venus-CBFb-SMMHC, uHTS; Runt-related transcription factor 1 (Homo sapiens) + Core-binding factor subunit beta …; hit rate 0.74% among 220,000; AID 1434, 2008; Cerulean-Runt/Venus-CBFb-SMMHC FRET ratio 530/480, 1 h; inhibition, % at 20 µM;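 active means mean inhibition across duplicate retests at 20 µM reaching about 50%, limit read from the data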;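 further: 0% = DMSO wells and 100% = wells with excess untagged CBFb-SMMHC; inhibitors lower the FRET ratio by blocking Runt binding to CBFb-SMMHC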
RanGTP-Imp inh: inhibitors of RanGTP-importin-beta interaction, primary screen, biochemical, FRET, CFP-Ran, YFP-importin-beta, homogeneous; cell-free CFP-Ran/YFP-importin-beta FRET ratio; hit rate 1.1% among 300,000; inhibition, % (no concentration beside the values); Ran GTPase (GTP-bound) - importin-beta complex;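 active means more than half of the replicate wells show a fall in the fluorescence ratio signal beyond about 16%, limit read from the data, passing the limit was not always enough; inconclusive means exactly half of the replicate wells pass the set limit; inactive means fewer than half of replicates pass the limit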;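 further: 0% = DMSO wells and 100% = Ran loaded with GDP instead of GTP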
Active calls of the source: *; ? = inconclusive; / = no result shown. Rows were chosen to be rich in hits. Some 2.1% of all compounds tested hit in one or more screens of this group.

SMILES	Hck-Nef inh	Pemphigus Ab inh	Runt-CBFb FRET	pCIP destab	Runt-SMMHC FRET	RanGTP-Imp inh
N=c1c(C(=O)NC2CCCC2)cc2c(=O)n3ccccc3nc2n1Cc1ccccc1	/	/	/	-8	/	177*
CC(C)Oc1ccc(S(=O)(=O)N2CCOCC2)cc1NC(=O)CSC(=S)N1CCCC1	/	96	/	/	/	/
Cc1ccc(S(=O)(=O)/C(C#N)=C/c2c(N3CCN(C)CC3)nc3ccccn3c2=O)cc1	1	/	7	-4	10	65*
COc1ccc2c(c1)c(C(=O)CN1CCN(C(=O)c3ccco3)CC1)c(C)n2C	2	104	-3	-6	-38	19*
Cc1c(CCC(=O)O)c(=O)n2c([nH]c3ccccc32)c1C#N	4	114	7	8	3	?
Cc1cccc(-n2c(O)c(C=NC3CCS(=O)(=O)C3)c3ccccc3c2=O)c1C (configuration not stated)	8	99	2	-14	-7	0
CCCCCN1CN(S(=O)(=O)c2cccs2)c2nc3ccccc3nc21	15	97	4	0	0	2
O=c1cc(N2CCc3ccccc3C2)[nH]c(=O)n1-c1ccc(Br)cc1	0	111	2	-8	4	124*
Cc1cccn2c(=O)c3cc(C#N)c(=O)n(Cc4cccnc4)c3nc12	/	/	79*	-9	41	/
CCCCNC(=O)Oc1c(Br)cc2sc(=O)oc2c1Br	56*	/	23	-2	8	/
CC(NC(=O)COC(=O)COc1cccc2c1OC(C)(C)C2)c1ccccc1 (configuration not stated)	/	/	/	6	/	1
COCCCNC(=O)c1c(N)n(-c2ccc(S(N)(=O)=O)cc2)c2nc3ccccc3nc12	11	115	57*	4	82*	61*
CC(=O)N=c1c(C#N)cc2c(=O)n3ccccc3nc2n1Cc1ccccc1	19	98	138*	-10	81*	32*
Cc1ccc2nc(-c3ccc(F)cc3)nc(SCC(=O)NCC3CCCO3)c2c1 (configuration not stated)	/	/	/	-4	/	-4
Cc1cc(C)c2cc(CN(CCO)Cc3nnnn3Cc3ccc(F)cc3)c(=O)[nH]c2c1	0	94	-1	-4	-2	-4
Cc1ccc2[nH]c(=O)c(CN(CCCN3CCOCC3)C(=O)NC3CCCCC3)cc2c1	-1	93*	0	-10	-1	1
N#CCCN(C(=O)Nc1ccccc1)c1ccccc1	1	/	1	-7	-1	1
CC12CCC(=O)N1c1c(sc3nc(N4CCOCC4)c4c(c13)CCCC4)C(=O)N2 (configuration not stated)	61*	96	5	-4	96*	-1
CC(=O)c1c(N2CCN(c3ccccn3)CC2)nc(=S)n(-c2ccccc2)c1C	19	112	93*	-8	99*	57*
O=c1cc(N2CCc3ccccc3C2)[nH]c(=O)n1-c1ccc(Cl)cc1	-20	110	4	-8	0	117*
Cc1cc(/C=C2/C(=N)N3C(c4ccccc4)=CSC3=NC2=O)c(C)n1-c1ccccc1	3	128	5	2	-24	-1
N#Cc1ccc(-c2ccc(F)cc2)nc1Oc1ccccc1	1	83	-1	5	2	-3
CCNC(=O)c1cc2c(=O)n3cccc(C)c3nc2n(CCc2ccccc2)c1=N	98*	101	17	-8	62*	186*
O=C(c1sc2cc(F)ccc2c1Cl)N1CCN(c2cccc(Cl)c2)CC1	1	128	0	-4	2	3
CCCc1cc(NCCCO)n2c(nc3ccccc32)c1C#N	194*	107	15	6	38	30*
CCc1ccc(NC(=O)c2cc(S(=O)(=O)N3CCCC3)c[nH]2)cc1	/	98	/	-6	/	?
